ChEMBL document CHEMBL4020727, “Synthesis and biological evaluation of largazole zinc-binding group analogs” (Bioorg Med Chem, 2017)
Values belong to the compound of their own block, whether it stands above or below them. Calls of active or inactive are those of the source. The rule behind the calls is not given here.

Columns and labels:
[1] = target: Histone deacetylase 5 (Homo sapiens) (UniProt Q9UQL6); assay: Inhibition of full length N-terminal GST-tagged human HDAC5 expressed in baculovirus infected Sf9 insect cells using BPS HDAC class 2a substrate at 1 uM after 30 mins by fluorescence assay relative to control
Method in brief: (§1)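 Run by a contract lab. Compound incubated with HDAC enzyme, HDAC substrate, BSA and HDAC buffer, in duplicate, at 37 °C for 30 min. Quenched with HDAC developer, then 15 min at room temperature. Fluorescence read at ex 360/em 460 nm. Percent activity = (F−Fb)/(Ft−Fb), using blank and solvent-control wells. IC50 from curve fitting.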

[2] = target: T1, Polyamine deacetylase HDAC10 (Homo sapiens, UniProt Q969S8); assay: Inhibition of N-terminal GST-tagged/C-terminal His-tagged human HDAC10 (1 to 481 residues) expressed in baculovirus infected Sf9 insect cells using BPS HDAC substrate 3 after 30 mins by fluorescence assay; method in brief: as §1
T1 sequence (Q969S8 whole entry): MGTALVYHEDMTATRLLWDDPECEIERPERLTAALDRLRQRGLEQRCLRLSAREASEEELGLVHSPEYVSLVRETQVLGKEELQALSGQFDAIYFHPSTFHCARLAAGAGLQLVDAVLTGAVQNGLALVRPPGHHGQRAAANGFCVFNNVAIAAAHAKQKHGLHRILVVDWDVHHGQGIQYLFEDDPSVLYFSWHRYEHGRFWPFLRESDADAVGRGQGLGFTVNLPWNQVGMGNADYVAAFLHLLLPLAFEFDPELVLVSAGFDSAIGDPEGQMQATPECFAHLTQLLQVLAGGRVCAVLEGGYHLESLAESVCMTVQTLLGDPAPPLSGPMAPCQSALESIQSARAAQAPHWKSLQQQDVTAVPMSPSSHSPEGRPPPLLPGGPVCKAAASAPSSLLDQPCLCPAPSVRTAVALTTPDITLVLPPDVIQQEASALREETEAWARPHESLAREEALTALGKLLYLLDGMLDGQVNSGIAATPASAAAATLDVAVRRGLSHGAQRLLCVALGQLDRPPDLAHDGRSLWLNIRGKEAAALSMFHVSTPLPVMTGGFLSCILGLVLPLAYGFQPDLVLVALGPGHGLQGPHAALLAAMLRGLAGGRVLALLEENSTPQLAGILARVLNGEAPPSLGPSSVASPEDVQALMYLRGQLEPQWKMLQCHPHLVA

[3] = tested on: HCT-116; assay: Cytotoxicity against human HCT116 cells assessed as reduction in cell viability after 48 hrs by MTT assay; format: functional, cell-based; settings: HCT-116, 48 h
Method in brief: (§2)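 Cells grown in DMEM with 10% FBS, 37 °C, 5% CO2; 1 × 10^4 cells per well plated and left 24 h, then exposed to a range of compound concentrations or vehicle (1% EtOH) for 48 h. Viability read by MTT.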

[4] = tested on: MDA-MB-231; assay: Cytotoxicity against human MDA-MB-231 cells assessed as reduction in cell viability after 48 hrs by MTT assay; format: functional, cell-based; settings: MDA-MB-231, 48 h; method in brief: as §2
[5] = species on record: Homo sapiens; assay: Inhibition of class 1 HDAC in human HCT116 cells assessed as hyperacetylation of histone H3 (Lys9/14) measured at 8 hrs post treatment by immunoblot analysis; format: cell-based
Method in brief: (§3)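 Cells in DMEM/10% FBS; 4 × 10^5 cells seeded in 60-mm dishes overnight, then treated for 8 h with 0–10 μM (final) compound or vehicle (1% EtOH). Whole-cell lysates loaded at equal protein (BCA), run on SDS-PAGE, blotted to PVDF and probed with anti-acetyl histone H3 (Lys9/14); β-actin also probed. Chemiluminescent detection.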

[6] = species on record: Homo sapiens; assay: Inhibition of class 1 HDAC in human MDA-MB-231 cells assessed as hyperacetylation of histone H3 (Lys9/14) measured at 8 hrs post treatment by immunoblot analysis; format: cell-based; method in brief: as §3
[7] = tested on: HCT-116; assay: Cytotoxicity against human HCT116 cells assessed as change in cell viability at 10 uM after 48 hrs by MTT assay; format: functional, cell-based; method in brief: as §2
[8] = tested on: MDA-MB-231; assay: Cytotoxicity against human MDA-MB-231 cells assessed as change in cell viability at 10 uM after 48 hrs by MTT assay; format: functional, cell-based; method in brief: as §2
[9] = target: Histone deacetylase 1 (Homo sapiens, UniProt Q13547); assay: Inhibition of recombinant full length C-terminal His/FLAG-tagged human HDAC1 expressed in baculovirus infected Sf9 insect cells using BPS HDAC substrate 3 at 10 uM after 30 mins by fluorescence assay relative to control
Method in brief: (§4)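 Run by a contract lab. Compound incubated with HDAC enzyme, substrate, bovine serum albumin and HDAC buffer in duplicate for 30 min at 37 °C. Quenched with HDAC developer, 15 min at room temperature, fluorescence read at ex 360/em 460 nm. Activity taken as (F−Fb)/(Ft−Fb) against blank and solvent control wells; IC50 from curve fitting.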

[10] = target: Histone deacetylase 2 (Homo sapiens, UniProt Q92769); assay: Inhibition of full length C-terminal FLAG-tagged human HDAC2 expressed in baculovirus infected Sf9 insect cells using BPS HDAC substrate 3 at 10 uM after 30 mins by fluorescence assay relative to control; method in brief: as §4
[11] = target: Histone deacetylase 3/Nuclear receptor corepressor 2 (HDAC3/NCoR2) (Homo sapiens) (UniProt O15379+Q9Y618); assay: Inhibition of full length human C-terminal His-tagged HDAC3/N-terminal GST-tagged NCOR2 (395 to 489 residues) expressed in baculovirus infected Sf9 insect cells using BPS HDAC substrate 3 at 10 uM after 30 mins by fluorescence assay relative to control; method in brief: as §4
[12] = target: Histone deacetylase 5 (Homo sapiens) (UniProt Q9UQL6); assay: Inhibition of full length N-terminal GST-tagged human HDAC5 expressed in baculovirus infected Sf9 insect cells using BPS HDAC class 2a substrate at 10 uM after 30 mins by fluorescence assay relative to control; method in brief: as §4
[13] = target: T2, Protein deacetylase HDAC6 (Homo sapiens) (UniProt Q9UBN7); assay: Inhibition of full length N-terminal GST-tagged human HDAC6 expressed in baculovirus infected Sf9 insect cells using HDAC substrate 3 after at 10 uM 30 mins by fluorescence assay relative to control; method in brief: as §4
T2 sequence (whole entry): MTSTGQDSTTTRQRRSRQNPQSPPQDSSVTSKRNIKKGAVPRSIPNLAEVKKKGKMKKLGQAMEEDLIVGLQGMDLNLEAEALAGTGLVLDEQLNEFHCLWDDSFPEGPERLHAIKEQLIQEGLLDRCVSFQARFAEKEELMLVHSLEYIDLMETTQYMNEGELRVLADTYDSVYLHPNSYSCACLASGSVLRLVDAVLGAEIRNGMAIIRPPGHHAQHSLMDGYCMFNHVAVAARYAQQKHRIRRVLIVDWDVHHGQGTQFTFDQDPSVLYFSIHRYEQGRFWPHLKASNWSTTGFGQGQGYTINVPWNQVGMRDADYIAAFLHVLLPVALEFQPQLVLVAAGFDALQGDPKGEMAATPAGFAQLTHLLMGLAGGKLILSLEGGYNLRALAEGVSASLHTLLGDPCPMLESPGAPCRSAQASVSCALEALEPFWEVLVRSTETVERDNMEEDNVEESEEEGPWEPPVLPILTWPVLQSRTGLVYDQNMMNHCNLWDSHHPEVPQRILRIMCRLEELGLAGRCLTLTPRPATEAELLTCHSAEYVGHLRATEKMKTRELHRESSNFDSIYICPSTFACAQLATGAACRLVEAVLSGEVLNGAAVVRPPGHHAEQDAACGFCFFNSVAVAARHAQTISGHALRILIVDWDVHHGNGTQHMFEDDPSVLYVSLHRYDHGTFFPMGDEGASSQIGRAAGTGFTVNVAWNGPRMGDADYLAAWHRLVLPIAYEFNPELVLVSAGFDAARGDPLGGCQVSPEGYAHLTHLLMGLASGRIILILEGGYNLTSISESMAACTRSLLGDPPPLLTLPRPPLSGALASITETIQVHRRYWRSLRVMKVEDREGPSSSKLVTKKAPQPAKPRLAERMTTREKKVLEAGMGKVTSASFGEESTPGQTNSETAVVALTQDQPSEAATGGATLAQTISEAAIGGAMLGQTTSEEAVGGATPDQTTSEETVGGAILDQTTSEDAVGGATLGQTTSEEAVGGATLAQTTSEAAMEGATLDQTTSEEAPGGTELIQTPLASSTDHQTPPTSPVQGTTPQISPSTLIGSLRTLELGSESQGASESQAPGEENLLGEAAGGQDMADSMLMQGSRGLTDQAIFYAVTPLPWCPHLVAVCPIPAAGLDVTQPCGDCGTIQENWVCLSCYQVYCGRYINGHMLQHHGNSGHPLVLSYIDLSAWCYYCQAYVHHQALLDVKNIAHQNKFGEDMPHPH

[14] = target: T3, Histone deacetylase 8 (Homo sapiens) (UniProt Q9BY41); assay: Inhibition of full length C-terminal His-tagged human HDAC8 expressed in baculovirus infected Sf9 insect cells using BPS HDAC class 2a substrate at 10 uM after 30 mins by fluorescence assay relative to control; method in brief: as §4
T3 sequence (whole entry): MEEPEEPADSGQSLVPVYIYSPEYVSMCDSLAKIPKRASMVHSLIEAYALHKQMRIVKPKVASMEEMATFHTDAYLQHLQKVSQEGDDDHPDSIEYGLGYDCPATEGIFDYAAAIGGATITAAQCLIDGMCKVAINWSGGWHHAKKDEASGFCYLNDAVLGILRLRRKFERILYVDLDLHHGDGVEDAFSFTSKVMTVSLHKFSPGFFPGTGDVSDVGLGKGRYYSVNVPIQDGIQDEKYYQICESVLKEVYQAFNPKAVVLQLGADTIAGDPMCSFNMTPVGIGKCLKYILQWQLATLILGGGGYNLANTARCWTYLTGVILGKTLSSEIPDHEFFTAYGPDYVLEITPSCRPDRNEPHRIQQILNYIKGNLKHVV

[15] = target: T4, Polyamine deacetylase HDAC10 (Homo sapiens) (UniProt Q969S8); assay: Inhibition of N-terminal GST-tagged/C-terminal His-tagged human HDAC10 (1 to 481 residues) expressed in baculovirus infected Sf9 insect cells using BPS HDAC substrate 3 at 10 uM after 30 mins by fluorescence assay relative to control; method in brief: as §4
T4 sequence (whole entry): T1 sequence (Q969S8 whole entry)

[16] = target: Histone deacetylase 3/Nuclear receptor corepressor 2 (HDAC3/NCoR2) (Homo sapiens, UniProt O15379); assay: Inhibition of full length human C-terminal His-tagged HDAC3/N-terminal GST-tagged NCOR2 (395 to 489 residues) expressed in baculovirus infected Sf9 insect cells using BPS HDAC substrate 3 after 30 mins by fluorescence assay
Method in brief: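 Run by a contract lab. Compound incubated with HDAC enzyme, substrate, bovine serum albumin and HDAC buffer in duplicate for 30 min at 37 °C. Activity taken as (F−Fb)/(Ft−Fb) against blank and solvent control wells; IC50 from curve fitting.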

Histone deacetylase 5 (Homo sapiens), sequence (Q9UQL6 whole entry): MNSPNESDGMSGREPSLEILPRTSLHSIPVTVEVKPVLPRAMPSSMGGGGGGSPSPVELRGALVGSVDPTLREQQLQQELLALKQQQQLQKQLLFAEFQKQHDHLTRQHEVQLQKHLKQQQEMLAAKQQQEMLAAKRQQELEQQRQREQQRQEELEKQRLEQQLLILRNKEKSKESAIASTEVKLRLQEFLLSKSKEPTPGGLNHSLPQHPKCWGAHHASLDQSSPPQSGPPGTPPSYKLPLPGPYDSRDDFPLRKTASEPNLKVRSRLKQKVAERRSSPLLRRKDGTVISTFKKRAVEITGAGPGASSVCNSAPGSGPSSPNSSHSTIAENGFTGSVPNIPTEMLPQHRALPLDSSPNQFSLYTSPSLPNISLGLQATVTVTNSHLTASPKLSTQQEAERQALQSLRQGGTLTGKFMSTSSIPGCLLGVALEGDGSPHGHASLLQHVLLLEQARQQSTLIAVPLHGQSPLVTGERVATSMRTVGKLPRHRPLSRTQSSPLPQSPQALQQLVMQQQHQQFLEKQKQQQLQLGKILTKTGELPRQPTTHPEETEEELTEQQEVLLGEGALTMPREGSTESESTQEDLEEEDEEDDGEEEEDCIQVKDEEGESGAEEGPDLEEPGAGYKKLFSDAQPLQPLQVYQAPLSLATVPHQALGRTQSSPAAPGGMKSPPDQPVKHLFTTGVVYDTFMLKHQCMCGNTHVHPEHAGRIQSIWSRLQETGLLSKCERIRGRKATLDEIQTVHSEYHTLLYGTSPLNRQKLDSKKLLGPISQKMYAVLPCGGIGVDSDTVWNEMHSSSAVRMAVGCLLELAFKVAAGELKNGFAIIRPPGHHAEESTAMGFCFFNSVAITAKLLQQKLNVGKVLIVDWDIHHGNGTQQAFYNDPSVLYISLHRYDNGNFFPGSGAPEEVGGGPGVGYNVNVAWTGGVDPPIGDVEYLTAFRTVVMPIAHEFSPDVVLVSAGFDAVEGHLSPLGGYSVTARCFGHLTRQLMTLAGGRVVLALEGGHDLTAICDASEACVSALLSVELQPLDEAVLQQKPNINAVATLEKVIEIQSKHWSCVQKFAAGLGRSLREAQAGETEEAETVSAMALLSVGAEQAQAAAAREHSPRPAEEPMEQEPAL
Histone deacetylase 2, sequence (Q92769 whole entry, the tested form may be a part): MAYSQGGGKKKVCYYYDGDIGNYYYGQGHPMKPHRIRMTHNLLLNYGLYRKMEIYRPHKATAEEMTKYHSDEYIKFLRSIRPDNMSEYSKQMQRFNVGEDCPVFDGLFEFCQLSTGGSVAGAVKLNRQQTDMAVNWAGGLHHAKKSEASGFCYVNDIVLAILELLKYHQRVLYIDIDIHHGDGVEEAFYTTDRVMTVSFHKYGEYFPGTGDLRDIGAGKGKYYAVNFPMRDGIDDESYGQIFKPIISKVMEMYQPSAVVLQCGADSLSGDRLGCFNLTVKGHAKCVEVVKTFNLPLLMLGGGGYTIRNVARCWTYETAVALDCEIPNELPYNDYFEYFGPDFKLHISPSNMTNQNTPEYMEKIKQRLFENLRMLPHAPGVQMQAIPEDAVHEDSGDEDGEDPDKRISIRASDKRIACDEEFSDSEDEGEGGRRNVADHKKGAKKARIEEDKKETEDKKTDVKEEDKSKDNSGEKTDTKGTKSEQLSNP
Histone deacetylase 1, sequence (Q13547 whole entry): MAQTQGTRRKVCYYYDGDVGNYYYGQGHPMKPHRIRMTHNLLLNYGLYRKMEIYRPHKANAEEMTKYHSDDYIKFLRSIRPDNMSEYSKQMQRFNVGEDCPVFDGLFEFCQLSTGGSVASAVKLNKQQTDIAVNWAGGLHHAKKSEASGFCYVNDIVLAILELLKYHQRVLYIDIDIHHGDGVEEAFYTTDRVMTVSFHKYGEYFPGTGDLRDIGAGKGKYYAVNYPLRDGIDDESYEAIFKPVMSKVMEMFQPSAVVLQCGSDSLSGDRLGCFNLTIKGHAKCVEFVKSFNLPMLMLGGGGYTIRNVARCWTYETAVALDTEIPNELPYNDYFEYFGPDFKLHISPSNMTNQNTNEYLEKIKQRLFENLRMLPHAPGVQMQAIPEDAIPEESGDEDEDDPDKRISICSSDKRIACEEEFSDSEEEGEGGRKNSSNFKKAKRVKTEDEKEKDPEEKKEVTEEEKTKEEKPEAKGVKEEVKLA
Histone deacetylase 3/Nuclear receptor corepressor 2 (HDAC3/NCoR2), sequence (O15379 whole entry, the tested form may be a part): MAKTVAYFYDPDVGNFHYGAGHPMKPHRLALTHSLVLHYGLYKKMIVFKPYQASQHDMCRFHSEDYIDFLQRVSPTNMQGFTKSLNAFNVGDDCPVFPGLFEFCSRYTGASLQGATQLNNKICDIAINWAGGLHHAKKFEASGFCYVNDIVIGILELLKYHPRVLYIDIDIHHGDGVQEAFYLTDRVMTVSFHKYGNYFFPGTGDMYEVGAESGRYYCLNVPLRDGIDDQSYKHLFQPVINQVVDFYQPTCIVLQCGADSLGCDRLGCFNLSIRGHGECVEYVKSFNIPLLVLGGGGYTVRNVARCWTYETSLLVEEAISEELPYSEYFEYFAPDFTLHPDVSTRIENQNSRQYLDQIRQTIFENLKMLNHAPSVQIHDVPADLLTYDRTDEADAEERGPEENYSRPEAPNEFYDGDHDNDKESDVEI
Histone deacetylase 3/Nuclear receptor corepressor 2 (HDAC3/NCoR2), sequence (Q9Y618 whole entry, further chain, the tested form may be a part): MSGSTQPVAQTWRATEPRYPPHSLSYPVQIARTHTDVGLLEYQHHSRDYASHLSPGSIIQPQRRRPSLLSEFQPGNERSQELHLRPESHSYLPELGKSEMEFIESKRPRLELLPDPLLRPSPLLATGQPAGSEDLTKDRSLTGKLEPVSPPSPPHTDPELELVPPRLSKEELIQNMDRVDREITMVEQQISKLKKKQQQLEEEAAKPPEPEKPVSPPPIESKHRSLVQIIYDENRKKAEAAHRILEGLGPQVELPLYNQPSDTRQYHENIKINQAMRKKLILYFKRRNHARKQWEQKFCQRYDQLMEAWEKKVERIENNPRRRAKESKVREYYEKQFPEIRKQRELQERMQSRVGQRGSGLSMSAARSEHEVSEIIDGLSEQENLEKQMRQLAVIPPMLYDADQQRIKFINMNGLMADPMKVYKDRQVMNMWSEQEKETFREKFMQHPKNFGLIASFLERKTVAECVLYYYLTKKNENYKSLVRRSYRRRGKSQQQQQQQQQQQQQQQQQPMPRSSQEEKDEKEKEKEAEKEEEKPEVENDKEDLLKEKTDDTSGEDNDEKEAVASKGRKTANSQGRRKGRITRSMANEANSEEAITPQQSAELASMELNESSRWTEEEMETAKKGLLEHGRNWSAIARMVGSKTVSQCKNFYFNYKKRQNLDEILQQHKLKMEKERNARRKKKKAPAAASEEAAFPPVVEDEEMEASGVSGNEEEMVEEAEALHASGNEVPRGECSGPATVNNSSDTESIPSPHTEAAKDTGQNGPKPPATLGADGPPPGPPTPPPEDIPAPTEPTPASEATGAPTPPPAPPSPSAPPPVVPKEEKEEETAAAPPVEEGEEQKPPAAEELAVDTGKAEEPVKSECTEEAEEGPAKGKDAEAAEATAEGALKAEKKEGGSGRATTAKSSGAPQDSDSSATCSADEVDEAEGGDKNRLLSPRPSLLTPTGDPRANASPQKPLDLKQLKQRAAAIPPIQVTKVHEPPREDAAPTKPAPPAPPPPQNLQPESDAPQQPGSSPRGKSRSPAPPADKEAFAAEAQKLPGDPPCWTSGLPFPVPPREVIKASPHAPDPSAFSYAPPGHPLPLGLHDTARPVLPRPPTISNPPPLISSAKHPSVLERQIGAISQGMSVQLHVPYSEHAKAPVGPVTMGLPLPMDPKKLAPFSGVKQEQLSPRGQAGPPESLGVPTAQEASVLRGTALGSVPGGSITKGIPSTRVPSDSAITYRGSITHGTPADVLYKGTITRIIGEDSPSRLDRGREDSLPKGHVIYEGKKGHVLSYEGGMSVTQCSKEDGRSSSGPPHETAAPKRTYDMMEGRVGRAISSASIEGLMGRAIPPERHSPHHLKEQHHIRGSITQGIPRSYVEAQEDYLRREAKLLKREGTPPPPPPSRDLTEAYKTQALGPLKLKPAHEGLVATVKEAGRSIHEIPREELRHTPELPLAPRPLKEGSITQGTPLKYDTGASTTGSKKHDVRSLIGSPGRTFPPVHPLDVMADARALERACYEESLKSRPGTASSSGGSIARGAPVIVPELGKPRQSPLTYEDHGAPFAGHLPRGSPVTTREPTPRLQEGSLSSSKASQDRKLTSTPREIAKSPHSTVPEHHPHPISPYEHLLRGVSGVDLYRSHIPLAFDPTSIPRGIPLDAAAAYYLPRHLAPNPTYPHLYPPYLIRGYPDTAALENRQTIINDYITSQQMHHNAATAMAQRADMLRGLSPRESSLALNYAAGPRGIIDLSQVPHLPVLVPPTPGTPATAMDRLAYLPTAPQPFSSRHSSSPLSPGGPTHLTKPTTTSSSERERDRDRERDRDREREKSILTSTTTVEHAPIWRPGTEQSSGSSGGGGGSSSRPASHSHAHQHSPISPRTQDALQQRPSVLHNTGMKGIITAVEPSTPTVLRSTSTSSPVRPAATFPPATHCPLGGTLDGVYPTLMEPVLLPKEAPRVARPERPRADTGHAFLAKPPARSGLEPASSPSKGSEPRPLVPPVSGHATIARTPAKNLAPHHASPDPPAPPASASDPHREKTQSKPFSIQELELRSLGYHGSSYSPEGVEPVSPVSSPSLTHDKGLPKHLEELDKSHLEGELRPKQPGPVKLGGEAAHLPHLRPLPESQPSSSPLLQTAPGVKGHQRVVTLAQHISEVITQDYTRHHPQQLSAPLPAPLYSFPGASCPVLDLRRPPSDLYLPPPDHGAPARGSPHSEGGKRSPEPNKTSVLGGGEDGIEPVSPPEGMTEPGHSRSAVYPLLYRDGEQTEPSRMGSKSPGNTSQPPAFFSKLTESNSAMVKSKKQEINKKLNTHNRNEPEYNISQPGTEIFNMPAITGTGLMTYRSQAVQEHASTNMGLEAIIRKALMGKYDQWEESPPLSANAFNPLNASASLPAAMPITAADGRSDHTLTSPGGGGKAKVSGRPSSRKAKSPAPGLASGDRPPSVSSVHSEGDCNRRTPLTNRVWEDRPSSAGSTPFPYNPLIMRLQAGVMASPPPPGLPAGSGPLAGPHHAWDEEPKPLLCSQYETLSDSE

inhibition [9]: < 15%
inhibition [10]: < 15%
inhibition [11]: < 15%
inhibition [12]: < 15%
inhibition [13]: 22%
inhibition [14]: < 15%
inhibition [15]: < 15%
SMILES: CC(=O)CC(=O)NC/C=C/[C@@H]1CC(=O)NCc2nc(cs2)C2=N[C@@](C)(CS2)C(=O)N[C@@H](C(C)C)C(=O)O1
Activity [7]: inactive
Activity [8]: inactive

inhibition [9]: 30%
inhibition [10]: 24%
IC50 [16]: 8 µM
inhibition [12]: < 15%
inhibition [13]: < 15%
inhibition [14]: < 15%
inhibition [15]: 49%
SMILES: CCC(=O)CC/C=C/[C@@H]1CC(=O)NCc2nc(cs2)C2=N[C@@](C)(CS2)C(=O)N[C@@H](C(C)C)C(=O)O1
Activity [7]: inactive
Activity [8]: inactive

inhibition [9]: < 15%
inhibition [10]: < 15%
inhibition [11]: < 15%
inhibition [12]: < 15%
inhibition [13]: < 15%
inhibition [14]: 24%
inhibition [15]: < 15%
SMILES: CCC/C=C/[C@@H]1CC(=O)NCc2nc(cs2)C2=N[C@@](C)(CS2)C(=O)N[C@@H](C(C)C)C(=O)O1
Activity [7]: inactive
Activity [8]: inactive

inhibition [9]: < 15%
inhibition [10]: < 15%
inhibition [11]: < 15%
inhibition [12]: < 15%
inhibition [13]: < 15%
inhibition [14]: < 15%
inhibition [15]: < 15%
SMILES: CC(C)[C@@H]1NC(=O)[C@]2(C)CSC(=N2)c2csc(n2)CNC(=O)C[C@@H](/C=C/CCN)OC1=O
Activity [7]: inactive
Activity [8]: inactive

The remaining lines, values behind:

SMILES: CC(C)[C@@H]1NC(=O)[C@]2(C)CSC(=N2)c2csc(n2)CNC(=O)C[C@@H](/C=C/CCS)OC1=O
inhibition [1]: < 15%
IC50 [2]: 0.5 nM

SMILES: CCCCCCCC(=O)SCC/C=C/[C@@H]1CC(=O)NCc2nc(cs2)C2=N[C@@](C)(CS2)C(=O)N[C@@H](C(C)C)C(=O)O1 [LARGAZOLE]
IC50 [3]: 20 nM
IC50 [4]: 1.6 nM
inhibition [5]: Dose-dependent effect
inhibition [6]: Dose-dependent effect

SMILES: CC(C)[C@@H]1NC(=O)[C@]2(C)CSC(=N2)c2csc(n2)CNC(=O)C[C@@H](/C=C/CCC(=O)O)OC1=O
Activity [7]: inactive
Activity [8]: inactive
inhibition [9]: < 15%
inhibition [10]: < 15%
inhibition [11]: < 15%
inhibition [12]: < 15%
inhibition [13]: 17%
inhibition [14]: 20%
inhibition [15]: 19%
